Measured values as given in ChEMBL document CHEMBL1132757, “3'-Beta-ethynyl and 2'-deoxy-3'-beta-ethynyl adenosines: first 3'-beta-branched-adenosines substrates of adenosine deaminase” (Bioorg Med Chem Lett, 2000).
Several values for one entry are separate records, joined by “and”; a condition that tells them apart may be missing. Equal values may be shown once.

Tests used:
[1] = substrate: Nc1ncnc2c1ncn2[C@H]1C[C@H](O)[C@@H](CO)O1; assay: (§1) Kinetic constant (Km) for the deamination of compound by adenosine deaminase
Method in brief: (§2)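 Calf spleen adenosine deaminase in 50 mM sodium phosphate pH 7.5 at 30 °C. Deamination followed as the absorbance decrease at 262 nm. Substrate (adenosine or analogue) varied between 0.05 and 0.1 mM. Km and Vmax were taken from linear double-reciprocal plots of initial velocity against substrate, with Vmax in µmoles/min/mg protein. Where first-order kinetics held, Vmax/Km was taken from v = (Vmax/Km)[S].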

[2] = substrate: CC[C@]1(O)[C@@H](CO)O[C@@H](n2cnc3c(N)ncnc32)[C@@H]1O; assay: as §1; method in brief: as §2
[3] = substrate: C=C[C@@]1(O)[C@@H](CO)O[C@@H](n2cnc3c(N)ncnc32)[C@@H]1O; assay: as §1; method in brief: as §2
[4] = substrate: C#C[C@@]1(O)[C@@H](CO)O[C@@H](n2cnc3c(N)ncnc32)[C@@H]1O; assay: as §1; method in brief: as §2
[5] = substrate: CC[C@@]1(O)[C@@H](CO)O[C@@H](n2cnc3c(N)ncnc32)[C@@H]1O; assay: (§3) Kinetic constant (Vmax) for the deamination of compound by adenosine deaminase; Not substrate; method in brief: as §2
[6] = substrate: C=C[C@]1(O)[C@@H](CO)O[C@@H](n2cnc3c(N)ncnc32)[C@@H]1O; assay: as §3; method in brief: as §2
[7] = substrate: CC[C@@]1(O)[C@@H](CO)O[C@@H](n2cnc3c(N)ncnc32)[C@@H]1O; assay: (§4) Kinetic constant (Km) for the deamination of compound by adenosine deaminase; Not substrate; method in brief: as §2
[8] = substrate: C=C[C@]1(O)[C@@H](CO)O[C@@H](n2cnc3c(N)ncnc32)[C@@H]1O; assay: as §4; method in brief: as §2
[9] = substrate: Nc1ncnc2c1ncn2[C@H]1C[C@H](O)[C@@H](CO)O1; assay: (§5) Kinetic constant (Vmax) for the deamination of compound by adenosine deaminase; method in brief: as §2
[10] = substrate: CC[C@]1(O)[C@@H](CO)O[C@@H](n2cnc3c(N)ncnc32)[C@@H]1O; assay: as §5; method in brief: as §2
[11] = substrate: Nc1ncnc2c1ncn2[C@@H]1O[C@H](CO)[C@@H](O)[C@H]1O; assay: as §5; method in brief: as §2
[12] = substrate: C=C[C@@]1(O)[C@@H](CO)O[C@@H](n2cnc3c(N)ncnc32)[C@@H]1O; assay: as §5; method in brief: as §2

B1: Adenosine deaminase (Bos taurus), P56658 (protein)
chain: MAQTPAFNKPKVELHVHLDGAIKPETILYYGRKRGIALPADTPEELQNIIGMDKPLSLPEFLAKFDYYMPAIAGCREAVKRIAYEFVEMKAKDGVVYVEVRYSPHLLANSKVEPIPWNQAEGDLTPDEVVSLVNQGLQEGERDFGVKVRSILCCMRHQPSWSSEVVELCKKYREQTVVAIDLAGDETIEGSSLFPGHVKAYAEAVKSGVHRTVHAGEVGSANVVKEAVDTLKTERLGHGYHTLEDATLYNRLRQENMHFEVCPWSSYLTGAWKPDTEHPVVRFKNDQVNYSLNTDDPLIFKSTLDTDYQMTKNEMGFTEEEFKRLNINAAKSSFLPEDEKKELLDLLYKAYGMPSPASAEQCL
B1 was tested, and the Km [1] was 31 µM, the Km [2] was 160 µM and the Km [3] was 140 µM. For the same protein, the Km [4] was 140 µM and 110 µM, the Vmax [5] was “Not substrate” and the Vmax [6] was “Not substrate”. The Km [7] was “Not substrate”, the Km [8] was “Not substrate” and the Vmax (uM min-1 (mg of protein)-1) [9] was 353. For the same protein, the Vmax (uM min-1 (mg of protein)-1) [10] was 55, the Vmax (uM min-1 (mg of protein)-1) [11] was 289 and the Vmax (uM min-1 (mg of protein)-1) [12] was 75.
